Tests used:
L1210 [1] = assay: Antitumor activity against murine L1210 resistant cell line by using MTT assay; assay type: functional, cell-based; conditions: Mus musculus
[2] = Cardiotoxicity was measured by using Neonatal rat heart myocyte assay; assay type: toxicity, tissue-based
Summary of the method: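 Neonatal rat heart myocytes in culture, 1 h drug exposure; cytotoxicity taken as the concentration lowering the ATP/protein ratio to 0.5, reported as IC50.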

L1210 [3] = assay: Anti-tumor activity against murine L1210 sensitive cell line by using MTT assay; assay type: functional, cell-based; conditions: Mus musculus
[4] = Toxicity ratio of quotient of the IC50 in myocytes divided by the average IC50 for three tumor cell lines; assay type: cell-based; conditions: myocytes and three tumor cell lines; read-out: Toxicity ratio
Summary of the method: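 Calculated ratio: myocyte IC50 (neonatal rat heart cells, 1 h exposure, ATP/protein end point) divided by the mean IC50 across A375 melanoma, OVCAR-3 ovarian and sensitive L1210 leukemia cells under continuous exposure.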

OVCAR-3 = assay: Anti-tumor activity against human OVCAR-3 ovarian cancer cell lines by using MTT assay; assay type: functional, cell-based
Summary of the method: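 Human tumor lines (A375 melanoma; OVCAR-3 ovarian carcinoma resistant to standard drugs) under continuous exposure, read by sulforhodamine B or MTT. Drugs from DMSO stocks diluted in PBS pH 7.4, 10^1–10^-5 μg/mL half-log, DMSO ≤0.1%, 37 °C, 5% CO2. MTT: 6 days then 4 h dye, A570. SRB: 8 days, TCA fixation, 0.4% SRB stain, OD 564 nm. Six wells per concentration; IC50 averaged.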

Mus musculus [5] = assay: The percent increase in life span of compound was measured against P388 Leukemia cells in mice at a dose of 4 mg/kg on days 1,5 and 9; assay type: functional
Summary of the method: (§1)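 Standard NCI protocol: 10^6 freshly harvested P388 cells injected ip into 10 adult male DBA/2J mice on day 0; compound given ip on days 1, 5 and 9; control group of 10 mice given tumor cells and saline on the same days. %ILS = 100 × (treated − control lifespan)/control lifespan, using group median lifespans.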

Mus musculus [6] = assay: The percent increase in life span of compound was measured against P388 Leukemia in mice at a dose of 8 mg/kg on days 1,5 and 9; assay type: functional; summary of the method: as §1
Mus musculus [7] = assay: The percent increase in life span of compound was measured against P388 Leukemia in mice at a dose of 10 mg/kg on days 1,5 and 9; assay type: functional; summary of the method: as §1
WiDr [8] = assay: Activity against resistant cell line of WiDr human colon tumor; assay type: functional, cell-based
Summary of the method: (§2)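 WiDr colon cells, sensitive line and a subline selected for resistance to mitoxantrone; MTT assay with continuous drug exposure. Compounds as hydrochlorides, dissolved in DMSO then serially diluted in PBS pH 7.4, 10^1–10^-5 μg/mL in half-log steps, DMSO ≤0.1% final.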

WiDr [9] = assay: Activity against sensitive cell line of WiDr human colon tumor; assay type: functional, cell-based; summary of the method: as §2
Mus musculus [10] = assay: The percent increase in life span of compound was measured against P388 Leukemia in mice at a dose of 15 mg/kg on days 1,5 and 9; assay type: functional; summary of the method: as §1
Mus musculus [11] = assay: The percent increase in life span of compound was measured against P388 Leukemia cells in mice at a dose of 10 mg/kg on days 1,5 and 9; assay type: functional; summary of the method: as §1
Mus musculus [12] = assay: The percent increase in life span of compound was measured against P388 Leukemia cells in mice at a dose of 5 mg/kg on days 1,5 and 9; assay type: functional
Mus musculus [13] = assay: The percent increase in life span of compound was measured against P388 Leukemia cells in mice at a dose of 4.5 mg/kg on days 1,5 and 9; assay type: functional; summary of the method: as §1
Mus musculus [14] = assay: The percent increase in life span of compound was measured against P388 Leukemia cells in mice at a dose of 1.6 mg/kg on days 1,5 and 9; assay type: functional; summary of the method: as §1

SMILES: CC(=O)Nc1ccc2c3c4c(cccc4cc2c1)C(=O)N(CCN(C)C)C3=O
- IC50 (L1210 [1]): 170 nM
- Cardiotoxicity [2]: 0.487 µM
- IC50 (L1210 [3]): 114 nM
- selectivity ratio [4]: 7.7
- IC50 (OVCAR-3): 13 nM

SMILES: CN(C)CCN1C(=O)c2c(N)ccc3cc4ccccc4c(c23)C1=O
- IC50 (L1210 [1]): 7.9 nM
- Cardiotoxicity [2]: 0.434 µM
- IC50 (L1210 [3]): 5.4 nM
- selectivity ratio [4]: 48
- IC50 (OVCAR-3): 12 nM

SMILES: CN(C)CCN1C(=O)c2cccc3cc4ccc(N)cc4c(c23)C1=O
- IC50 (L1210 [1]): 2.7 nM
- ILS at 4 mg/kg (Mus musculus [5]): 27%
- Cardiotoxicity [2]: 0.943 µM
- IC50 (L1210 [3]): 2.5 nM
- selectivity ratio [4]: 34
- IC50 (OVCAR-3): 20 nM
- ILS at 8 mg/kg (Mus musculus [6]): 73%
- ILS at 10 mg/kg (Mus musculus [7]): 109%
- IC50 (WiDr [8]): 18 nM
- IC50 (WiDr [9]): 5.5 nM

SMILES: CC(=O)Nc1ccc2cc3cccc4c3c(c2c1)C(=O)N(CCN(C)C)C4=O
- IC50 (L1210 [1]): 219 nM
- Cardiotoxicity [2]: 7.786 µM
- IC50 (L1210 [3]): 49 nM
- selectivity ratio [4]: 120
- IC50 (OVCAR-3): 49 nM
- IC50 (WiDr [8]): 50 nM
- IC50 (WiDr [9]): 9 nM

SMILES: CN(C)CCN1C(=O)c2cccc3cc4c(N)cccc4c(c23)C1=O
- IC50 (L1210 [1]): 6780 nM
- Cardiotoxicity [2]: > 81.3 µM
- IC50 (L1210 [3]): 6780 nM
- selectivity ratio [4]: > 6.7
- IC50 (OVCAR-3): 9480 nM

SMILES: CN(C)CCN1C(=O)c2c(NC(=O)C(C)(C)C)ccc3cc4ccccc4c(c23)C1=O
- IC50 (L1210 [1]): 172 nM
- Cardiotoxicity [2]: > 24.63 µM
- IC50 (L1210 [3]): 862 nM
- selectivity ratio [4]: > 25
- IC50 (OVCAR-3): 493 nM

SMILES: CN(C)CCN1C(=O)c2cccc3cc4cc(N)ccc4c(c23)C1=O
- IC50 (L1210 [1]): 16 nM
- Cardiotoxicity [2]: 0.813 µM
- IC50 (L1210 [3]): 2.7 nM
- selectivity ratio [4]: 39
- IC50 (OVCAR-3): 14 nM

SMILES: CN(C)CCN1C(=O)c2cccc3cc4cccc(N)c4c(c23)C1=O
- IC50 (L1210 [1]): 678 nM
- Cardiotoxicity [2]: 27.1 µM
- IC50 (L1210 [3]): 678 nM
- selectivity ratio [4]: 24
- IC50 (OVCAR-3): 1760 nM

SMILES: CN(C)CCN1C(=O)c2cccc3cc4c([N+](=O)[O-])cccc4c(c23)C1=O
- IC50 (L1210 [1]): 20 nM
- Cardiotoxicity [2]: 0.65 µM
- IC50 (L1210 [3]): 50 nM
- selectivity ratio [4]: 14
- IC50 (OVCAR-3): 50 nM

SMILES: CN(C)CCN1C(=O)c2cccc3cc4cccc([N+](=O)[O-])c4c(c23)C1=O
- IC50 (L1210 [1]): 50 nM
- Cardiotoxicity [2]: 8.647 µM
- IC50 (L1210 [3]): 23 nM
- selectivity ratio [4]: 80
- IC50 (OVCAR-3): 226 nM

SMILES: CN(C)CCN1C(=O)c2cc(N)cc3cc4ccccc4c(c23)C1=O
- IC50 (L1210 [1]): 15 nM
- Cardiotoxicity [2]: 1.724 µM
- IC50 (L1210 [3]): 6.2 nM
- selectivity ratio [4]: 101
- IC50 (OVCAR-3): 20 nM

SMILES: CC(=O)Nc1cc2c3c(c4ccccc4cc3c1)C(=O)N(CCN(C)C)C2=O
- IC50 (L1210 [1]): 73 nM
- Cardiotoxicity [2]: 0.177 µM
- IC50 (L1210 [3]): 19 nM
- selectivity ratio [4]: 3.5
- IC50 (OVCAR-3): 61 nM

SMILES: CC(=O)Nc1c2ccccc2c2c3c(cccc13)C(=O)N(CCN(C)C)C2=O
- IC50 (L1210 [1]): 487 nM
- Cardiotoxicity [2]: > 24.331 µM
- IC50 (L1210 [3]): 487 nM
- selectivity ratio [4]: > 37
- IC50 (OVCAR-3): 730 nM

SMILES: CC(=O)Nc1ccc2cc3ccccc3c3c2c1C(=O)N(CCN(C)C)C3=O
- IC50 (L1210 [1]): 560 nM
- Cardiotoxicity [2]: > 24.331 µM
- IC50 (L1210 [3]): 608 nM
- selectivity ratio [4]: > 33
- IC50 (OVCAR-3): 608 nM

SMILES: CC(=O)Nc1cccc2cc3cccc4c3c(c12)C(=O)N(CCN(C)C)C4=O
- IC50 (L1210 [1]): 2430 nM
- Cardiotoxicity [2]: > 22.5 µM
- IC50 (L1210 [3]): 243 nM
- selectivity ratio [4]: > 13.2
- IC50 (OVCAR-3): 2430 nM

SMILES: CN(C)CCN1C(=O)c2cc(NC(=O)C(C)(C)C)cc3cc4ccccc4c(c23)C1=O
- IC50 (L1210 [1]): 15 nM
- Cardiotoxicity [2]: 0.662 µM
- IC50 (L1210 [3]): 44 nM
- selectivity ratio [4]: 9.5
- IC50 (OVCAR-3): 33 nM

SMILES: CN(C)CCN1C(=O)c2cccc3cc4ccc(NC(=O)C(C)(C)C)cc4c(c23)C1=O
- IC50 (L1210 [1]): 200 nM
- Cardiotoxicity [2]: 11.025 µM
- IC50 (L1210 [3]): 200 nM
- selectivity ratio [4]: 55
- IC50 (OVCAR-3): 150 nM

SMILES: CN(C)CCN1C(=O)c2ccc(N)c3cc4ccccc4c(c23)C1=O
- IC50 (L1210 [1]): 27 nM
- Cardiotoxicity [2]: 1.486 µM
- IC50 (L1210 [3]): 5.4 nM
- selectivity ratio [4]: 20
- IC50 (OVCAR-3): 68 nM

SMILES: CN(C)CCN1C(=O)c2cccc3cc(N)cc(c23)C1=O [AMONAFIDE]
- ILS at 15 mg/kg (Mus musculus [10]): 88%
- Cardiotoxicity [2]: 48.4 µM
- selectivity ratio [4]: 30
- ILS at 10 mg/kg (Mus musculus [11]): 45%

SMILES: CN(C)CCN1C(=O)c2cccc3cc4ccccc4c(c23)C1=O [AZONAFIDE]
- ILS at 15 mg/kg (Mus musculus [10]): 79%
- Cardiotoxicity [2]: 1.983 µM
- selectivity ratio [4]: 44
- ILS at 10 mg/kg (Mus musculus [7]): 63%
- ILS at 5 mg/kg (Mus musculus [12]): 25%
- IC50 (WiDr [8]): 15 nM
- IC50 (WiDr [9]): 10 nM

SMILES: COc1cccc2c1C(=O)c1c(O)c3c(c(O)c1C2=O)C[C@@](O)(C(=O)CO)C[C@@H]3O[C@H]1C[C@H](N)[C@H](O)[C@H](C)O1 [DOXORUBICIN]
- IC50 (L1210 [1]): 3880 nM
- Cardiotoxicity [2]: 11.064 µM
- IC50 (L1210 [3]): 35 nM
- selectivity ratio [4]: 181
- IC50 (OVCAR-3): 35 nM
- ILS at 4.5 mg/kg (Mus musculus [13]): 113%

SMILES: O=C1c2c(O)ccc(O)c2C(=O)c2c(NCCNCCO)ccc(NCCNCCO)c21 [MITOXANTRONE]
- IC50 (L1210 [1]): 39 nM
- Cardiotoxicity [2]: 7.737 µM
- IC50 (L1210 [3]): 5 nM
- selectivity ratio [4]: 387
- IC50 (OVCAR-3): 5.8 nM
- ILS at 1.6 mg/kg (Mus musculus [14]): 200%
- IC50 (WiDr [8]): 1400 nM
- IC50 (WiDr [9]): 10 nM

Reference: ChEMBL document CHEMBL1128275, “Amino-substituted 2-[2'-(dimethylamino)ethyl]-1,2-dihydro-3H- dibenz[de,h]isoquinoline-1,3-diones. Synthesis, antitumor activity, and quantitative structure--activity relationship” (J Med Chem, 1995)
